{"data": "Published values from different studies", "effect on": "enzyme activity", "action": "inhibitor", "gag-pol reverse transcriptase": "Gag-Pol polyprotein, reverse transcriptase (gag-pol, Human immunodeficiency virus type 1 group M subtype B, UniProt P04585)", "gag-pol protease": "Gag-Pol polyprotein, protease (gag-pol, Human immunodeficiency virus type 1 group M subtype B, UniProt P04585)", "note": "Each line is one published result; the experiments were not run side by side."}
{"Compound": "CC(C)(C)n1cc(C#N)c2cc(C=O)cnc21", "target": "gag-pol reverse transcriptase", "test": "FRET", "measurement": "IC50", "value": "> 10 µM"}
{"Compound": "C=CCCc1c(O)cccc1C(=O)N[C@@H](Cc1ccc(OCC=C)cc1)[C@H](O)CN(CC(C)C)S(=O)(=O)c1ccc(OC)cc1", "target": "gag-pol protease", "measurement": "Ki", "value": "5 nM"}
{"Compound": "Cc1cn([C@H]2C[C@H](N=[N+]=[N-])[C@@H](CO[P@](=O)(O)O[P@](=O)(O)OP(=O)(O)O)O2)c(=O)[nH]c1=O", "target": "gag-pol reverse transcriptase", "measurement": "IC50", "value": "0.185 µM"}
{"Compound": "C=CCn1cc(C#N)c2cc(C#N)cnc21", "target": "gag-pol reverse transcriptase", "test": "FRET", "measurement": "IC50", "value": "> 100 µM"}
{"Compound": "CC(C)CN(C[C@@H](O)[C@H](Cc1ccccc1)NC(=O)O[C@H]1CCO[C@H]2OCC[C@H]21)S(=O)(=O)c1ccc(C(=O)O)cc1", "target": "gag-pol protease", "measurement": "Ki", "value": "0.0076 nM"}
{"Compound": "Cc1ccc(-c2cnc3c(c2)c(C#N)cn3Cc2ccccc2)cc1", "target": "gag-pol reverse transcriptase", "test": "FRET", "measurement": "IC50", "value": "> 100 µM"}
{"Compound": "CC(C)C[C@H]1C(OC(C)(C)C)=CC(=O)N1[C@H]1CCN(C2=CC(=O)NC2Cc2ccccc2)C1 (stereo partly shown)", "target": "gag-pol protease", "test": "fluorescence", "measurement": "IC50", "value": "516 µM"}
{"Compound": "O=C1c2c(O)ccc(O)c2C(=O)c2c(NCCNCCO)ccc(NCCNCCO)c21", "target": "gag-pol reverse transcriptase", "measurement": "IC50", "value": "6.3 µM"}
{"Compound": "O=C(O)Cc1ccc(O)c(O)c1", "target": "Gag-Pol polyprotein, integrase (gag-pol, Human immunodeficiency virus type 1 group M subtype B, UniProt P04585)", "measurement": "IC50", "value": "> 25 µM"}
{"Compound": "C=CCCCCOc1ccc(C[C@H](NC(=O)c2cccc(O)c2CCC=C)[C@H](O)CN(CC(C)C)S(=O)(=O)c2ccc(OC)cc2)cc1", "target": "gag-pol protease", "measurement": "Ki", "value": "30 nM"}
{"Compound": "CCCc1c2c(nc3c1c(C#N)cn3C1CCCCC1)CCC2=O", "target": "gag-pol reverse transcriptase", "test": "FRET", "measurement": "IC50", "value": "> 100 µM"}
{"Compound": "CC(C)C[C@H]1C(N2CC[C@H](N3C(=O)C=C(OC(C)(C)C)[C@@H]3C)C2)=CC(=O)N1[C@H]1CCN(C2=CC(=O)N[C@H]2Cc2ccccc2)C1", "target": "gag-pol protease", "test": "fluorescence", "measurement": "IC50", "value": "54.9 µM"}
{"Compound": "C=CCCOc1ccc(C[C@H](NC(=O)c2cccc(O)c2CCC=C)[C@H](O)CN(CC(C)C)S(=O)(=O)c2ccc(OC)cc2)cc1", "target": "gag-pol protease", "measurement": "Ki", "value": "7 nM"}
